The test system of one data set is Bacillus subtilis. Nature of the data set: Antibacterial activity against Bacillus subtilis ATCC 9466 after 24 hrs by microdilution serial twofold assay. As to conditions: ATCC 9466, 24 h. Format: functional.
Data set [1] deals with Staphylococcus aureus. Nature of the data set: Antibacterial activity against multi drug-resistant Staphylococcus aureus after 24 hrs by microdilution serial twofold assay. It is filed as functional. In a few lines:
(§1)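 Mueller Hinton Broth cultures grown statically at 37 °C and diluted to 5 × 10⁵ CFU/mL. Twofold serial microdilution from 100 μg/mL peptide, final volume 200 μL, with peptide-free controls. MIC is the lowest concentration with no turbidity increase after overnight incubation at 37 °C. Means come from at least two independent experiments run in duplicate.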

The subject of a further data set is Burkholderia cepacia. The data set is described as follows: Antibacterial activity against Burkholderia cepacia 6/06 after 24 hrs by microdilution serial twofold assay. It is filed as functional. The method in brief:
(§2)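 Bacteria grown in static culture at 37 °C in Mueller Hinton broth and diluted to 5 × 10⁵ CFU/mL. Peptides were tested by twofold serial microdilution starting from 100 μg/mL, with peptide-free control wells. The MIC was the lowest concentration with no rise in turbidity after overnight incubation at 37 °C. Values are means of at least two independent experiments run in duplicate.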

Data set [2] concerns Escherichia coli. The data set is described as follows: Antibacterial activity against Escherichia coli HB101 after 24 hrs by microdilution serial twofold assay. The following applies: HB101, 24 h. Format: functional. The method in brief: as §2
The subject of the next data set is Candida albicans. The data set is described as follows: Antifungal activity against wild type Candida albicans by broth microdilution method. It is filed as functional. The method in brief: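 Wild-strain yeast was tested in triplicate by broth microdilution following NCCLS recommendations. The MIC was the lowest peptide concentration with no increase in turbidity after overnight incubation at 37 °C.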

Data set [3] has as its system Leishmania major. Nature of the data set: Antileishmanial activity against Leishmania major MHOM/IL/67/JERICHO-2 assessed as protozoal viability after 24 hrs by dye exclusion method. It is filed as functional. The method in brief: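 Promastigotes grown at 25 °C in supplemented medium 199 containing 20% heat-inactivated FCS, then resuspended at 5 × 10⁵ viable/mL with serially diluted peptides. After 24 h at 25 °C with agitation, viable cells were counted by haemocytometer using trypan blue exclusion. LC₅₀ is the 50% survival reduction versus an untreated culture, fitted by nonlinear regression. Run in triplicate.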

Data set [4] can be described thus: Toxicity assessed as hemolytic activity in human red blood cells after 30 mins. Format: cell-based, Erythrocyte. As to conditions: read-out: HD50. In a few lines:
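Serially diluted peptides were incubated with 10⁸ washed human RBC (100 µL) for 30 min at 37 °C with agitation. After centrifugation at 900g for 10 min, haemoglobin in the supernatant was read at 550 nm. Distilled water gave maximal lysis. HC₅₀ is the mean from at least two independent experiments run in triplicate.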

For data set [5], the system named is Staphylococcus aureus. The data set is described as follows: Antibacterial activity against Staphylococcus aureus Cowan 1 NCTC 8530 after 3 hrs by microdilution serial twofold assay. Format: functional. As to conditions: Cowan 1, 3 h, read-out: LD50 (the source's name). The method in brief: (§3)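 Mueller Hinton Broth static cultures grown at 37 °C and diluted to 5 × 10⁵ CFU/mL. Peptides were tested by twofold serial microdilution starting from 100 μg/mL in a final volume of 200 μL, with peptide-free controls. After 3 h incubation, cultures were serially 10-fold diluted in PBS and plated on Mueller Hinton Agar. Counts were taken after 24 h at 37 °C. Value is the dose giving 50% bacterial lethality.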

Data set [6] relates to Escherichia coli. Nature of the data set: Antibacterial activity against Escherichia coli HB101 after 3 hrs by microdilution serial twofold assay. Format: functional. As to conditions: HB101, 3 h, read-out: LD50 (the source's name). The method in brief:
as §3

The subject of data set [7] is Staphylococcus aureus. Nature of the data set: Antibacterial activity against Staphylococcus aureus Cowan 1 NCTC 8530 after 24 hrs by microdilution serial twofold assay. Format: functional. The following applies: Cowan 1, 24 h. The method in brief: as §2
Data set [8] deals with Pseudomonas aeruginosa. Nature of the data set: Antibacterial activity against Pseudomonas aeruginosa ATCC 15442 after 24 hrs by microdilution serial twofold assay. It is filed as functional. As to conditions: ATCC 15442, 24 h.
For data set [9], the system named is Stenotrophomonas maltophilia. Nature of the data set: Antibacterial activity against Stenotrophomonas maltophilia FC after 24 hrs by microdilution serial twofold assay. Format: functional. In a few lines: as §2
Data set [10] relates to Leishmania major. The data set is described as follows: Antileishmanial activity against Leishmania major MHOM/IL/67/JERICHO-2 after 24 hrs by dye exclusion method. Format: functional. The method in brief: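 Promastigotes were grown at 25 °C in medium 199 with 20% heat-inactivated FCS, penicillin/streptomycin, L-glutamine, HEPES, adenine, hemin and biotin. They were resuspended at 5 × 10⁵ viable cells/mL and exposed to serial peptide dilutions at 25 °C with agitation. Viability was counted by trypan blue exclusion in a haemocytometer.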

Data set [11] has as its system Pseudomonas aeruginosa. The data set is described as follows: Antibacterial activity against multi drug-resistant Pseudomonas aeruginosa after 24 hrs by microdilution serial twofold assay. It is filed as functional. The method in brief: as §1
The test system of data set [12] is Staphylococcus aureus. The data set is described as follows: Antibacterial activity against Staphylococcus aureus ATCC 6538P after 24 hrs by microdilution serial twofold assay. It is filed as functional.

These results are taken from ChEMBL document CHEMBL1156720, “Synthesis and antimicrobial activity of dermaseptin S1 analogues” (Bioorg Med Chem, 2008).

Where “and” joins values, the source holds several entries; their conditions need not be identical. Equal entries are not always repeated.

With H-ALWKTMLKKLGTMAL-NH2, the minimum inhibitory concentration (MIC) was 5.7 µM against Bacillus subtilis; over 47 µM in the data set with Staphylococcus aureus [1]; 23.7 µM in the data set on Burkholderia cepacia; 2.9 µM in the data set on Escherichia coli [2]; 23.7 µM in the data set with Candida albicans; 11.5 µM in the data set with Staphylococcus aureus [7]. Besides, the MIC against Pseudomonas aeruginosa [8] is over 47 µM; in data set [9] it was over 45 µM; in the data set with Leishmania major [10] it was 50 µg/mL and 22.8 µM; with Pseudomonas aeruginosa [11] it was over 47 µM; against Staphylococcus aureus [12], 5.7 µM. Moreover, the LC50 was 19 µg/mL and 8.7 µM in the data set with Leishmania major [3]; 2.7 µM in the data set with Staphylococcus aureus [5]; 1.4 µM in the data set on Escherichia coli [6]. In [4], the HC50 at 0.5 h is over 100 µM.

Consider H-ALWKTMLKKLGT-NH2, for which the minimum inhibitory concentration (MIC) is over 54 µM in the data set on Escherichia coli [2]; over 54 µM in the data set with Staphylococcus aureus [7]; 100 µg/mL and 54.2 µM with Leishmania major [10]. Also, the LC50 is 50 µg/mL and 27.1 µM with Leishmania major [3]; 54 µM in the data set with Staphylococcus aureus [5]; 54 µM in the data set on Escherichia coli [6]. The HC50 at 0.5 h in [4] was over 100 µM.

H-ALWKTMLKKLGTM-NH2: the MIC is 50.6 µM in the data set with Escherichia coli [2]; over 50.6 µM against Staphylococcus aureus [7]; 100 µg/mL and 50.6 µM in the data set on Leishmania major [10]. Moreover, the LC50 is 50 µg/mL and 25.3 µM with Leishmania major [3]; 50.6 µM in the data set on Staphylococcus aureus [5]; 22.7 µM in the data set with Escherichia coli [6]. For the same substance, in data set [4], the HC50 at 0.5 h was over 100 µM.
